Screens from PubChem BioAssay.
Fh CTSL1 inh = blocks F. hepatica cathepsin L1 in PFM18AAP counter-screen; recombinant F. hepatica cathepsin L1, Z-Leu-Arg-MCA fluorescence; inhibition, % at 5.96 µM; 300,000 tested, 0.49% active; AID 1906;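 active = inhibition above the mean of all tested compounds plus 3 SD, set per screening campaign, cut at about 17% in these data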
UCH37 inh = blocks the human deubiquitinase UCH37 | Q9Y5K5 | purified proteasome/UCH37, Ub-AMC cleavage fluorescence | inhibition, % (test concentration not listed) | 330,000 tested, 0.33% active | AID 588478;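 active = mean inhibition over replicate wells above about 20%, limit read from the data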
Target sequence (Q9Y5K5 whole entry, looked up): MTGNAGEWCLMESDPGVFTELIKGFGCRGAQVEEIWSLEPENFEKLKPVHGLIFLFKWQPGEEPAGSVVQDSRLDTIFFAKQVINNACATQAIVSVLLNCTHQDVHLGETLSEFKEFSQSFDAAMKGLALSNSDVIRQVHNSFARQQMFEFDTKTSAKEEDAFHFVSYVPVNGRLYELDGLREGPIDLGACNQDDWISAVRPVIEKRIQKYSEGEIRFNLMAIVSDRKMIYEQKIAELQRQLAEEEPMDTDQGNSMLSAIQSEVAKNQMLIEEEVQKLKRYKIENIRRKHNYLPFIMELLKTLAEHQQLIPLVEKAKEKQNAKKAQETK
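System: Proteasome-associated human UCH37 deubiquitinase; Input: 0.15 nM proteasome in added enzyme buffer; Also added: Ub-AMC substrate from 1 µM stock; Incubation: 30 min compound-proteasome preincubation then 25 min substrate reaction, room temperature; Detection: fluorescence, ex 355 nm, em 460 nm; Read-out: % inhibition of Ub-AMC cleavage fluorescence; Benchmarks: no-proteasome and no-compound wells.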
DAGLB inhibitor = diacylglycerol lipase beta (human) inhibition; 340,000 tested, 0.059% active; inhibition, % at 5.17 µM; Q8NCG7; HEK293T DAGLB membrane lysate, EnzChek fluorogenic substrate; AID 504411; in the data active = inhibition above about 34%
MT1-MMP act inh = MT1-MMP (human) activation inhibition | P50281 | HT1080 RFP-PRO-GFP cells, GFP/RFP ratio fluorescence, overnight; percent of plate control window, DMSO zero | GFP/RFP ratio change, % at 20 µM | 360,000 tested, 0.061% active | AID 651647;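 active = GFP/RFP ratio change of at least 30% with cell ATP level not reduced by more than half and red fluorescence within 50% of control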
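Assay system: HT1080 RFP-PRO-GFP cells. Benchmarks: DMSO vehicle wells and RFP-L50D-GFP reporter cell wells. Times: overnight cell settling, then overnight compound exposure, 37 °C, 5% CO2. Compound: 20 µM single dose, 1% DMSO. Read-out basis: GFP/RFP fluorescence ratio.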
CendR NRP1 mod = alters CendR peptide binding to human NRP-1. FAM-RPARPAR peptide binding to NRP-1, fluorescence polarization. 360,000 tested, 0.85% active. AID 602438. inhibition, % at 25 µM;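 active = inhibition or corrected inhibition above about 18%, plus a signal ratio from 0.5 to 1.5, limit read from the data, passing the limit was not always enough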
UCH37 reconfirm = UCH37 Ub-AMC cleavage inhibition, confirmed; shares compounds with UCH37 inh; Proteasome-bound UCH37, Ub-AMC cleavage fluorescence; inhibition, % at 20 µM; 480 tested, 27% active; AID 624100;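 active = average inhibition over replicates above about 50%, so the earlier screening hit is confirmed, limit read from the data; inactive = the rest, counted as false positives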;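 also: based on cleavage rate fitted by regression over a 30 min kinetic read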
Numbers stand for hits; 0 = inactive; - = no result given. Hits are enriched below; roughly 1.5% of the tested compounds scored in any of these assays.

SMILES	Fh CTSL1 inh	UCH37 inh	DAGLB inhibitor	MT1-MMP act inh	CendR NRP1 mod	UCH37 reconfirm
Cn1cccc1/C=C1\SC(=S)N(CC(=O)O)C1=O	0	25	0	0	0	0
CC(NC(=O)COC(=O)c1ccc([N+](=O)[O-])o1)c1ccccc1 (stereo not drawn)	-	26	0	0	0	0
O=C(O)c1cccc(NC2=C(N3CCOCC3)C(=O)c3ccccc3C2=O)c1	50	28	0	0	0	0
CCOc1cccc(-c2c(C(=O)NN=C(C)c3ccncc3)nnn2-c2nonc2N)c1	-	0	-	-	-	-
Cc1[nH][nH]c(=O)c1C(c1c(C)[nH][nH]c1=O)c1cn(Cc2cccc3ccccc23)c2ccccc12	0	83	0	0	0	0
Cc1ccccc1NS(=O)(=O)c1cc(C(=O)NCCC2=CCCCC2)ccc1Cl	0	55	0	0	0	0
NC(=O)C1CCN(C2=C(NS(=O)(=O)c3ccccc3)C(=O)c3ccccc3C2=O)CC1	0	0	0	0	0	-
CC1CCc2cc(F)ccc2N1C(=O)c1cccs1 (stereo not drawn)	0	0	0	0	0	-
FC(F)(F)C1=Nc2cccc3cccc(c23)N1	-	57	0	0	38	0
CCOc1ccc(S(=O)(=O)NCCC2=CCCCC2)c2ccccc12	0	0	0	0	0	-
CCOC(=O)C1(Cc2ccc(OC)cc2)CCN(S(C)(=O)=O)CC1	0	0	0	0	0	-
Cc1ccc(NC2C(=O)NC(=O)NC2=O)cc1	-	80	0	0	0	0
N#CCC(=O)NN=Cc1cc(-c2ccccc2)n(-c2ccc(Cl)cc2)c1-c1ccccc1	-	0	-	-	-	-
O=C(NN=C1CC2CC=CC12)c1ccc(COc2ccccc2)cc1 (stereo not drawn)	-	0	-	-	-	-
C[n+]1ccccc1C=NO	-	0	-	-	-	-
CC(=O)Nc1ccc2c(c1)n(C)c(=O)n2C	0	0	0	0	0	-
CCCc1nc2c(=O)n(C)c(=O)nc-2n(C)n1	-	100	0	0	0	100
COc1ccc(CC(=O)NN=Cc2cc(Br)c(O)c(Br)c2)cc1	-	0	-	-	-	-
O=C1C=C(N2CCOCC2)c2ccccc2C1=O	112	97	0	0	0	130
CN(C)CCCNC(=S)N=c1sccn1Cc1ccccc1Cl	-	0	-	-	-	-
COc1cc(C=NNC(=O)CCc2c(C)n[nH]c2C)cc(OC)c1OC	-	0	-	-	-	-
CC1=Nc2ccccc2/C1=C/c1sc(=S)n(-c2cccc(C(=O)O)c2)c1O	-	26	0	0	0	57
COc1ccc(C(=O)c2ccccc2)c2c(O)ccc(C(=O)c3ccccc3)c12	0	41	0	0	0	0
CC1CCCC(NC(=O)COC(=O)c2ccc([N+](=O)[O-])s2)C1C (stereo not drawn)	-	78	0	0	0	85
Cn1cccc1C=NNC(=O)CNc1ccc2ccccc2c1	-	0	-	-	-	-
SMILES	Fh CTSL1 inh	UCH37 inh	DAGLB inhibitor	MT1-MMP act inh	CendR NRP1 mod	UCH37 reconfirm
Cc1ccc(-n2c(=O)cc(N3CCc4ccccc4C3)[nH]c2=O)cc1	0	34	0	0	0	0
CC(C)=CCC1=C(OCC(=O)O)C(=O)c2ccccc2C1=O	45	81	0	0	0	0
O=C(CN1C(=O)c2ccccc2C1=O)N1CCN(S(=O)(=O)c2ccccc2)CC1	0	0	0	0	0	-
O=C(ON=Cc1ccc(Br)cc1)c1ccc(F)cc1	-	0	-	-	-	-
CCn1c(C)nc2cc(C(=O)NN=Cc3ccc(OC)c(O)c3)ccc21	-	0	-	-	-	-
O=C(NN=CC1=Cc2ccccc2OC1)c1ccncc1	-	0	-	-	-	-
CCOC(=O)C1=CC[C@@H](c2ccccc2Cl)N(S(=O)(=O)c2ccc(C)cc2)[C@H]1C(=O)OCC	-	38	0	0	0	0
CCOC(Cn1cc([N+](=O)[O-])c(=O)[nH]c1=O)OCC	-	0	0	0	0	-
C[N+]1(C)CCC(=C2c3ccccc3CC(=O)c3sccc32)CC1	0	75	0	0	0	0
CC1(c2ccc3noc(-c4ccccc4)c3c2)OCCO1	0	0	0	0	0	-
CC(=O)N(N=C1Sc2ccccc2C1=O)c1cccc(C)c1	-	81	-	-	-	72
CCc1cc[n+](C2=C([O-])c3ccccc3C(=O)/C2=N\S(=O)(=O)c2cccs2)cc1	20	57	0	0	0	62
N=C1/C(=C/c2ccc(-c3cccc(C(=O)O)c3)o2)C(=O)N=C2SC=C(c3ccccc3)N12	0	26	0	0	0	66
